From ChEMBL document CHEMBL3758106, “Antitumor Activity of Americanin A Isolated from the Seeds of Phytolacca americana by Regulating the ATM/ATR Signaling Pathway and the Skp2-p27 Axis in Human Colon Cancer Cells” (J Nat Prod, 2015)
Activity calls are given as the source filed them. The calls are words filed in the database; no cut-off is given here.

Key:
HCT-116 [1] = assay: Induction of cell cycle arrest in human HCT116 cells assessed as accumulation at sub-G1 phase at 30 uM after 24 hrs by propidium iodide staining-based flow cytometric analysis in presence of RNase A (reference value: 1.5%); type: functional
[2] = molecular target: Serine-protein kinase ATM/ATR (Homo sapiens) (UniProt Q13315+Q13535); assay: Activation of ATM/ATR in human HCT116 cells assessed as increase in Chk1 phosphorylation at S345 at 7.5 to 30 uM after 24 hrs by Western blot analysis; type: cell-based; settings: HCT-116
Procedure, shortened: (§1)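 HCT116 cells exposed 24 h in complete medium; lysed in RIPA buffer (pH 8.0), protein by BCA, equal loads run on 8–13% SDS-PAGE, PVDF transfer, blocked in 5% BSA/TBST, primary antibodies overnight at 4 °C, HRP secondaries 2 h RT, ECL detection; β-actin as loading control.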

CAKI-1 = assay: Antiproliferative activity against human CAKI-1 cells after 24 to 72 hrs by SRB assay; type: functional, cell-based
Procedure, shortened: (§2)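 Cells grown in 96-well plates (RPMI 1640; MRC-5 in MEM, 10% FBS, antibiotics) with compound […]; fixed in 10% TCA 30 min at 4 °C, stained 0.4% SRB in 1% acetic acid 1 h, dye dissolved in 10 mM Tris pH 10.0, A515 read; viability as % of solvent control, IC50 by nonlinear regression; mean of three independent experiments.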

HCT-116 [3] = assay: Induction of apoptosis in human HCT116 cells assessed as cleaved caspase 3 level at 30 uM up to 24 hrs by Western blot analysis in presence of NAC; type: functional, cell-based
[4] = Decrease in Skp1 expression in human HCT116 cells at 7.5 to 30 uM after 24 hrs by western blot analysis; type: functional, cell-based; settings: HCT-116; procedure, shortened: as §1
HCT-116 [5] = assay: Induction of cell cycle arrest in human HCT116 cells assessed as accumulation at sub-G1 phase at 15 uM after 24 hrs by propidium iodide staining-based flow cytometric analysis in presence of RNase A (reference value: 1.5%); type: functional
[6] = Antitumor activity against human HCT116 cells xenografted in nude mouse assessed as tumor growth inhibition at 5 mg/kg, ip administered 3 times per week measured on day 41; type: functional; settings: HCT-116, ip, 984 h, read-out: TGI
Procedure, shortened: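 Nude mice given 2 × 10^6 HCT116 cells subcutaneously in flank; at ~120 mm3 randomised, six per group; ip dosing in 200 μL, test agent 5 or 10 mg/kg three times weekly, irinotecan 10 mg/kg once weekly; tumour volume measured twice weekly to day 41; body weight tracked for toxicity.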

HCT-116 [7] = assay: Induction of apoptosis in human HCT116 cells assessed as viable cells at 15 uM after 48 hrs by annexin V-FITC/propidium iodide staining-based flow cytometric analysis (reference value: 91.2%); type: functional; settings: HCT-116, 48 h, read-out: Activity
HCT-116 [8] = assay: Induction of cell cycle arrest in human HCT116 cells assessed as accumulation at G2/M phase at 7.5 uM after 48 hrs by propidium iodide staining-based flow cytometric analysis in presence of RNase A (reference value: 19.7%); type: functional
HCT-116 [9] = assay: Induction of cell cycle arrest in human HCT116 cells assessed as accumulation at sub-G1 phase at 7.5 uM after 48 hrs by propidium iodide staining-based flow cytometric analysis in presence of RNase A (reference value: 6.5%); type: functional
[10] = molecular target: S-phase kinase-associated protein 1/2 (Homo sapiens) (UniProt Q13309+P63208); assay: Inhibition of Skp2/Skp1 protein interaction in human HCT116 cells after 24 hrs by immunoprecipitation assay; type: cell-based; settings: HCT-116
Chain of S-phase kinase-associated protein 1/2 (Homo sapiens) (P63208 whole entry, looked up): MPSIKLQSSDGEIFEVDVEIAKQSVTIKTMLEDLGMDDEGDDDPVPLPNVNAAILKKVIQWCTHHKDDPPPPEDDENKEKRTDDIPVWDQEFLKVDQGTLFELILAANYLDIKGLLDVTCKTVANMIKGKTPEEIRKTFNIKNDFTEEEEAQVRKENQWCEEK
Chain of S-phase kinase-associated protein 1/2 (Homo sapiens) (Q13309 whole entry, looked up): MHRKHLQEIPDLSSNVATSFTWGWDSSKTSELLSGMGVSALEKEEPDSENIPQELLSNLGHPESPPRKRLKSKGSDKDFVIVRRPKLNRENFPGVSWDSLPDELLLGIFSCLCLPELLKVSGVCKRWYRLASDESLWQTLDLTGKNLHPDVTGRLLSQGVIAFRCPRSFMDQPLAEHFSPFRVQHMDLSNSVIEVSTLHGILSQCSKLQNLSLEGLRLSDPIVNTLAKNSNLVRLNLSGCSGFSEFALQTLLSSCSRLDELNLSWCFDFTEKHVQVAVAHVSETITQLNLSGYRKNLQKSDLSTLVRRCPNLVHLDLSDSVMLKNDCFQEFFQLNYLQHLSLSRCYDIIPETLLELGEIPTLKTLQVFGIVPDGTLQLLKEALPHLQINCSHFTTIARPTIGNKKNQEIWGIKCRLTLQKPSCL
Procedure, shortened: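 Protein measured by Bradford. Equal protein incubated with Protein G sepharose and the capture antibody (anti-p53, anti-Cul-1 or anti-Skp2) overnight at 4 °C. Bead eluates boiled in Laemmli/2-mercaptoethanol and analysed by Western blot.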

[11] = Downregulation of cdc2 expression in human HCT116 cells at 7.5 to 30 uM after 24 hrs by Western blot analysis; type: functional, cell-based; settings: HCT-116; procedure, shortened: as §1
HCT-116 [12] = assay: Induction of apoptosis in human HCT116 cells assessed as viable cells at 30 uM after 48 hrs by annexin V-FITC/propidium iodide staining-based flow cytometric analysis (reference value: 87.4%); type: functional; settings: HCT-116, 48 h, read-out: Activity
[13] = Downregulation of phosphorylated ATM expression in human HCT116 cells at 30 uM after 1 hr by Western blot analysis; type: functional, cell-based; settings: HCT-116, TDE = time-dependent effect
Procedure, shortened: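 HCT116 cells exposed for 1 h in complete medium; RIPA lysates quantified by BCA, equal protein separated on 8–13% SDS-PAGE, transferred to PVDF, probed with primary antibodies overnight at 4 °C and HRP secondaries, chemiluminescence read-out.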

HCT-116 [14] = assay: Induction of cell cycle arrest in human HCT116 cells assessed as accumulation at G2/M phase at 15 uM after 24 hrs by propidium iodide staining-based flow cytometric analysis in presence of RNase A (reference value: 20.6%); type: functional
[15] = Upregulation of phosphorylated ATR expression in human HCT116 cells at 1 hr by Western blot analysis; type: functional, cell-based; settings: HCT-116
RKO = assay: Antiproliferative activity against human RKO cells after 24 to 72 hrs by SRB assay; type: functional, cell-based; procedure, shortened: as §2
HCT-116 [16] = assay: Induction of apoptosis in human HCT116 cells assessed as viable cells at 7.5 uM after 48 hrs by annexin V-FITC/propidium iodide staining-based flow cytometric analysis (reference value: 91.2%); type: functional; settings: HCT-116, 48 h, read-out: Activity
HCT-116 [17] = assay: Induction of apoptosis in human HCT116 cells assessed as late apoptotic cells at 30 uM after 48 hrs by annexin V-FITC/propidium iodide staining-based flow cytometric analysis (reference value: 7.2%); type: functional
HCT-116 [18] = assay: Induction of apoptosis in human HCT116 cells assessed as early apoptotic cells at 7.5 uM after 48 hrs by annexin V-FITC/propidium iodide staining-based flow cytometric analysis (reference value: 1.6%); type: functional
HCT-116 [19] = assay: Increase in Cul-1 expression in human HCT116 cells after 24 hrs by western blot analysis; type: functional, cell-based; procedure, shortened: as §1
HCT-116 [20] = assay: Induction of morphological change in human HCT116 cells assessed as loss of contact with adjacent cells at 30 uM after 24 to 48 hrs by phase contrast microscopic analysis; type: functional, cell-based
Procedure, shortened: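 HCT116 cells incubated with compound for 24 h, then viewed and photographed under phase-contrast microscopy; also examined at 48 h.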

[21] = (§3) Antiproliferative activity against human HCT116 cells after 24 to 72 hrs by SRB assay; type: functional, cell-based; settings: HCT-116; procedure, shortened: as §2
HCT-116 [22] = assay: as §3; type: functional, cell-based; procedure, shortened: as §2
[23] = Upregulation of phosphorylated H2A.X expression at Ser139 in human HCT116 cells at 7.5 to 30 uM after 24 hrs by Western blot analysis; type: functional, cell-based; settings: HCT-116
HCT-116 [24] = assay: Induction of apoptosis in human HCT116 cells assessed as viable cells at 30 uM after 48 hrs by annexin V-FITC/propidium iodide staining-based flow cytometric analysis in presence of NAC (reference value: 87.4%); type: functional; settings: HCT-116, 48 h, read-out: Activity
HCT-116 [25] = assay: Induction of cell cycle arrest in human HCT116 cells assessed as accumulation at S phase at 7.5 uM after 24 hrs by propidium iodide staining-based flow cytometric analysis in presence of RNase A (reference value: 13.4%); type: functional

For `O=C/C=C/c1ccc2c(c1)O[C@@H](CO)[C@H](c1ccc(O)c(O)c1)O2` [AMERICANIN A], the Activity (HCT-116 [1]) was 4%, the Activity [2] was “Dose-dependent effect” and the IC50 (CAKI-1) was 66.4 µM. For the same compound, the Activity (HCT-116 [3]) was “inactive”, the Activity [4] was “Active” and the Activity (HCT-116 [5]) was 3%. For the same compound, the inhibition in vivo at 5 mg/kg [6] was 45%, the viability at 15 µM (HCT-116 [7]) was 76.3% and the Activity (HCT-116 [8]) was 19%. For the same compound, the Activity (HCT-116 [9]) was 7.6%, the inhibition [10] was “inactive” and the Activity [11] was “Active”. The viability at 30 µM (HCT-116 [12]) was 51.4%, the Activity [13] was “tde” and the Activity (HCT-116 [14]) was 31.8%. The Activity [15] was “Dose-dependent effect”, the IC50 (RKO) was 24.4 µM and the viability at 7.5 µM (HCT-116 [16]) was 84.6%. The Activity (HCT-116 [17]) was 36.5%, the Activity (HCT-116 [18]) was 3% and the Activity (HCT-116 [19]) was “Active”. The Activity (HCT-116 [20]) was “Active”, the IC50 [21] was 7.6 µM and the Activity (HCT-116 [22]) was “Dose-dependent effect”. For the same compound, the Activity [23] was “Active”, the viability at 30 µM (HCT-116 [24]) was 73.2% and the Activity (HCT-116 [25]) was 15.6%.
